{"source": "ChEMBL document CHEMBL3632461", "about": "(J Med Chem, 2015)", "key": {"[1]": {"assay": "Volume of distribution at steady state in CD-1 mouse at 1 mg/kg, iv and 3 or 5 mg/kg, po", "assay_type": "ADME, organism-based", "conditions": "in vivo, read-out: Vdss", "method_in_brief": "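Male mice, rats, dogs and cynomolgus monkeys, fasted overnight, fed after dosing. Intravenous dose 1 mg/kg in saline or 12% sulfobutyl ether β-cyclodextrin; oral arm 3 or 5 mg/kg in 0.5% methylcellulose. Steady-state volume derived from plasma concentration−time data; mean ± SD for n = 3, individual values for n = 2.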"}, "Cytochrome P450 1A2": {"molecular_target": "T1, Cytochrome P450 1A2 (Homo sapiens, UniProt P05177)", "T1 sequence (P05177 whole entry)": "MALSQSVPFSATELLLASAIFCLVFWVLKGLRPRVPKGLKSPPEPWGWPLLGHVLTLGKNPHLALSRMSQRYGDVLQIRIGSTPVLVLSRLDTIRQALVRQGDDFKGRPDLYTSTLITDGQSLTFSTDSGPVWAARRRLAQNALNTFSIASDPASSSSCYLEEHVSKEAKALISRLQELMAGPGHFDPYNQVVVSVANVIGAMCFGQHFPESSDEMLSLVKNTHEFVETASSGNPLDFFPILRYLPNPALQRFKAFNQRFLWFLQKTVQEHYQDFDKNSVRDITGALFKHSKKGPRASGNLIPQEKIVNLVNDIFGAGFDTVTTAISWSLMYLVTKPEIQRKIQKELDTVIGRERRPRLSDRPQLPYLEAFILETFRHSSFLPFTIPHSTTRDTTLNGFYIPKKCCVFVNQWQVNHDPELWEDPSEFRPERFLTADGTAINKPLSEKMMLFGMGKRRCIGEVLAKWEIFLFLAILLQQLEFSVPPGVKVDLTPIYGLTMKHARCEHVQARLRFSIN", "assay": "Time-dependent inhibition of CYP1A2 in human liver microsomes", "assay_type": "ADME", "method_in_brief": "(§1)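 Time- and concentration-dependent CYP inhibition assessed by an IC₅₀ shift assay in human liver microsomes.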"}, "[2]": {"assay": "Tmax in cynomolgus monkey at 3 or 5 mg/kg, po", "assay_type": "ADME, organism-based, Macaca fascicularis", "conditions": "in vivo", "method_in_brief": "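Male animals (CD-1 mice 25−35 g, cannulated Wistar-Han rats 250 g, beagle dogs 12 kg, cynomolgus monkeys 7 kg), fasted overnight and fed 1.0 or 2.0 h after dosing, water ad libitum. Oral dose 3 or 5 mg/kg in 0.5% methylcellulose. Parameters calculated from plasma concentration−time data; mean ± SD for n = 3, individual values for n = 2.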"}, "Cytochrome P450 2C9": {"molecular_target": "Cytochrome P450 2C9 (Homo sapiens, UniProt P11712)", "sequence (P11712 whole entry)": "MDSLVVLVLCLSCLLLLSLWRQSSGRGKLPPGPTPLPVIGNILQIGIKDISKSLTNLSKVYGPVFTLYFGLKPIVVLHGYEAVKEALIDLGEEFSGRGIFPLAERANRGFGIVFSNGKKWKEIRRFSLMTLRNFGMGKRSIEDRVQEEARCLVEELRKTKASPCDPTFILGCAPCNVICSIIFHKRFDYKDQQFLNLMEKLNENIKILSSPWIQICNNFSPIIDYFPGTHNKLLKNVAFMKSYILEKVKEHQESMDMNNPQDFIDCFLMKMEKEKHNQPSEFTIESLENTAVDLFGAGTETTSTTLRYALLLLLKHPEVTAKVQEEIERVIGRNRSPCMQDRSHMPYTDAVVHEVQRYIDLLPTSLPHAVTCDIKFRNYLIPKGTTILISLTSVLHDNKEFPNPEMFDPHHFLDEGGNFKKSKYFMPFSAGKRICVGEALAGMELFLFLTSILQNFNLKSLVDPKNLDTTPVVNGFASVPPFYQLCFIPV", "assay": "Reversible inhibition of CYP2C9 in human liver microsomes by LC-MS/MS analysis", "assay_type": "ADME", "method_in_brief": "(§2)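 Reversible inhibition of the major CYP enzymes tested in human liver microsomes using established protocols.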"}, "Cytochrome P450 2C8 [3]": {"molecular_target": "T2, Cytochrome P450 2C8 (Homo sapiens, UniProt P10632)", "T2 sequence (P10632 whole entry)": "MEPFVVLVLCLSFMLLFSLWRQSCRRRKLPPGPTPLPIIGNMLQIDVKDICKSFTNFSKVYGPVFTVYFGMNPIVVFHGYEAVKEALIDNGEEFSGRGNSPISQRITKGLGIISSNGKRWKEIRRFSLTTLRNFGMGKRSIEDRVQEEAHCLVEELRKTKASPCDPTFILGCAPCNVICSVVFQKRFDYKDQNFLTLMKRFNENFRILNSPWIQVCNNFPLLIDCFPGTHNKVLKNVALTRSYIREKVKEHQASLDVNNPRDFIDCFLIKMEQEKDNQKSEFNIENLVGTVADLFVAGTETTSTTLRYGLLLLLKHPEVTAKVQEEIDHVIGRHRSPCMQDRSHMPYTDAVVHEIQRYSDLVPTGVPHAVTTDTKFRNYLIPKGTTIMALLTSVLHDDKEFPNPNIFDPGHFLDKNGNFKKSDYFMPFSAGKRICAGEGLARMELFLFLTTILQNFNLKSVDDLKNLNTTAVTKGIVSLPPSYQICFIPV", "assay": "Time-dependent inhibition of CYP2C8 in human liver microsomes", "assay_type": "ADME", "method_in_brief": "as §1"}, "Cytochrome P450 2B6": {"molecular_target": "T3, Cytochrome P450 2B6 (Homo sapiens, UniProt P20813)", "T3 sequence (P20813 whole entry)": "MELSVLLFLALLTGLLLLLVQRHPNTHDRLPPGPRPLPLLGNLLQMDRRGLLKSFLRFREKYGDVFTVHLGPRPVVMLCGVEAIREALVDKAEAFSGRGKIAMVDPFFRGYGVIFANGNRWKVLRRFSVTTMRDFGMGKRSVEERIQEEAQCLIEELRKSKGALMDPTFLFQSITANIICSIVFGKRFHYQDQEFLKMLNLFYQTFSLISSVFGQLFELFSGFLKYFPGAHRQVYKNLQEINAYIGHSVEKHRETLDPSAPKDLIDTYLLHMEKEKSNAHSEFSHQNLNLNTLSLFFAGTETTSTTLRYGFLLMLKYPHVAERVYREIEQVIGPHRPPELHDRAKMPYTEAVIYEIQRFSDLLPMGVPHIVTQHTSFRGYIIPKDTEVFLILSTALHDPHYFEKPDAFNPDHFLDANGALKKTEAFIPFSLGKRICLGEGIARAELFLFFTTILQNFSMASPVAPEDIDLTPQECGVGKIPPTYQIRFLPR", "assay": "Reversible inhibition of CYP2B6 bupropion hydroxylase activity in human liver microsomes by LC-MS/MS analysis", "assay_type": "ADME", "method_in_brief": "as §2"}, "[4]": {"assay": "Drug excretion in cynomolgus monkey urine at 1 mg/kg, iv", "assay_type": "ADME, organism-based, Macaca fascicularis", "conditions": "read-out: Drug excretion", "method_in_brief": "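Male animals (beagle dogs 12 kg, Wistar-Han rats 250 g, cynomolgus monkeys 7 kg), fasted overnight and fed 1.0 or 2.0 h after dosing, water ad libitum. Dosed iv at 1 mg/kg in saline or 12% sulfobutyl ether β-cyclodextrin. Fraction of the iv dose excreted unchanged in urine.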"}, "[5]": {"assay": "Oral bioavailability in CD-1 mouse at 3 or 5 mg/kg", "assay_type": "ADME, organism-based", "conditions": "in vivo", "method_in_brief": "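Male CD-1 mice, Wistar-Han rats, beagle dogs and cynomolgus monkeys, fasted overnight and fed after dosing. Given po at 3 or 5 mg/kg in 0.5% methylcellulose, with an iv reference dose of 1 mg/kg. Bioavailability derived from plasma concentration−time data; mean ± SD (n = 3) or individual values (n = 2).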"}, "Cytochrome P450 2C8 [6]": {"molecular_target": "T2, Cytochrome P450 2C8", "assay": "Reversible inhibition of CYP2C8 amodiaquine-N-deethylase activity in human liver microsomes by LC-MS/MS analysis", "assay_type": "ADME", "method_in_brief": "as §2"}, "[7]": {"assay": "Fraction unbound in human plasma at 2 uM by equilibrium dialysis method", "assay_type": "ADME, cell-free", "method_in_brief": "(§3)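 Compound at 2 μM in mouse, rat, dog, monkey or human plasma; unbound fraction measured by equilibrium dialysis and reported as a mean.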"}, "[8]": {"assay": "Fraction unbound in monkey plasma at 2 uM by equilibrium dialysis method", "assay_type": "ADME, cell-free, Macaca mulatta", "conditions": "rhesus monkey", "method_in_brief": "as §3"}, "Cynomolgus monkey": {"system": "Cynomolgus monkey", "assay": "In vivo inhibition of MPO in LPS-stimulated po dosed cynomolgous monkey administered 1 hr post LPS challenge measured after 2 hrs", "assay_type": "functional, organism-based", "conditions": "Macaca fascicularis", "method_in_brief": "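Randomized crossover design in cynomolgus monkeys given iv LPS, then oral vehicle or compound (5, 20, 80 mg/kg) 1 h later. Heparinized plasma collected 2 h after dosing. Total MPO captured on anti-MPO antibody plates, plasma exchanged for drug-free medium, and residual activity read by Amplex Red peroxidation. EC₅₀ from a mixed-effect sigmoid model of exposure versus activity.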"}}, "data": [{"smiles": "COc1ccc(Cl)cc1-c1cc(=O)[nH]c(=S)n1CC(N)=O", "note": "[PF-06282999]", "values": [{"measurement": "Vd", "setting": "[1]", "value": 0.9, "unit": "L/kg"}, {"measurement": "IC50", "setting": "Cytochrome P450 1A2", "value": "> 100", "unit": "µM"}, {"measurement": "Tmax", "setting": "[2]", "value": 1.5, "unit": "h"}, {"measurement": "IC50", "setting": "Cytochrome P450 2C9", "value": "> 100", "unit": "µM"}, {"measurement": "IC50", "setting": "Cytochrome P450 2C8 [3]", "value": "> 100", "unit": "µM"}, {"measurement": "IC50", "setting": "Cytochrome P450 2B6", "value": "> 100", "unit": "µM"}, {"measurement": "dose excreted", "setting": "[4]", "value": 26, "unit": "%"}, {"measurement": "bioavailability", "setting": "[5]", "value": 100, "unit": "%"}, {"measurement": "IC50", "setting": "Cytochrome P450 2C8 [6]", "value": "> 100", "unit": "µM"}, {"measurement": "fraction unbound at 2 µM", "setting": "[7]", "value": 0.376}, {"measurement": "fraction unbound at 2 µM", "setting": "[8]", "value": 0.536}, {"measurement": "EC50", "setting": "Cynomolgus monkey", "value": 3.8, "unit": "µM"}]}]}
